Results from publication PMC3819402 (Journal of medicinal chemistry, 2013).
pIC50: −log10 of the molar value. “Also recorded” adds a separate entry of the source. Like-named read-outs stand apart in the source and are kept apart here. Values belong to the compound of their own block, whether it stands above or below them.

Columns and labels:
[1] = tested on: purified bovine brain tubulin; assay: In vitro tubulin polymerization; assay type: biochemical; conditions: 10 μM, 37 °C, absorbance at 340 nm over 40 min
[2] = target: porcine brain tubulin, preformed microtubules (paclitaxel binding site) (Sus scrofa, UniProt P02550+P02554); assay: Competitive mass spectrometry binding assay, paclitaxel site; conditions: paclitaxel 1.2 μM, 1 mM GTP, competitor 0.1–100 μM
tubulin in DU145 cells = assay: In vivo; assay type: cell-based, human; conditions: for polymerized versus soluble tubulin in cells: 24 h treatment
RF-1 = assay: In vitro cytotoxicity, RF-1; assay type: cell-based; conditions: Homo sapiens, RF1, 96 h, read-out: IC50 (GI50) RF-1
In short: (§1)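 Tumour cell lines were grown in DMEM or RPMI with 10% FBS and penicillin-streptomycin, then plated in twelve-well dishes. Test compound was added 24 h later at various concentrations. After 96 h, viable cells were counted by trypan blue exclusion from duplicate wells.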

N417 = assay: In vitro cytotoxicity, N417; assay type: cell-based; conditions: Homo sapiens, N417, 96 h, read-out: IC50 (GI50) N417
In short: as §1

SK BR-3 = assay: In vitro cytotoxicity, SK BR-3; assay type: cell-based; conditions: Homo sapiens, SK-BR-3, 96 h, read-out: IC50 (GI50) SK BR-3
In short: as §1

MCF-7 = assay: In vitro cytotoxicity, MCF-7; assay type: cell-based; conditions: Homo sapiens, MCF7, 96 h, read-out: IC50 (GI50) MCF-7
In short: as §1

SK-MEL-28 = assay: In vitro cytotoxicity, SK-MEL-28; assay type: cell-based; conditions: Homo sapiens, SK-MEL-28, 96 h, read-out: IC50 (GI50) SK-MEL-28
In short: as §1

MES-SA = assay: In vitro cytotoxicity, MES-SA; assay type: cell-based; conditions: Homo sapiens, 96 h, read-out: IC50 (GI50) MES-SA
NAMALWA = assay: In vitro cytotoxicity, NAMALWA; assay type: cell-based; conditions: Homo sapiens, 96 h, read-out: IC50 (GI50) NAMALWA
In short: as §1

H80 = assay: In vitro cytotoxicity, H80; assay type: cell-based; conditions: Homo sapiens, 96 h, read-out: IC50 (GI50) H80
In short: as §1

MES-SA / DX5 = assay: Cytotoxicity in multidrug-resistant subline MES-SA/DX5; assay type: cell-based, human; conditions: all three pairs of sensitive and drug-resistant cancer cells
DU145 = assay: In vitro cytotoxicity, DU145; assay type: cell-based; conditions: Homo sapiens, DU-145, 96 h, read-out: IC50 (GI50) DU145
DU145 cells [3] = assay: Cell cycle progression by flow cytometry; assay type: cell-based, human; conditions: 24 h, propidium iodide
In short: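 DU145 cells were grown in DMEM with 10% FBS and penicillin-streptomycin, then treated 24 h after plating. Harvest was 24 h after treatment, pooling trypsinised and non-attached cells. Cells were PBS-washed and fixed in ice-cold 70% ethanol for at least 24 h. They were stained with propidium iodide plus RNase A (0.5 mg) for 30 min at 37 °C, run on a FACScan, and analysed for cell-cycle distribution.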

[4] = tested on: BT20 human breast tumor xenograft; assay: Nude mouse xenograft assay
T47D = assay: In vitro cytotoxicity, T47D; assay type: cell-based; conditions: Homo sapiens, 96 h, read-out: IC50 (GI50) T47D
In short: as §1

MOLT-4 = assay: In vitro cytotoxicity, MOLT-4; assay type: cell-based; conditions: Homo sapiens, MOLT-4, 96 h, read-out: IC50 (GI50) MOLT-4
In short: as §1

HCT15 = assay: In vitro cytotoxicity, HCT15; assay type: cell-based; conditions: Homo sapiens, HCT-15, 96 h, read-out: IC50 (GI50) HCT15
In short: as §1

[5] = target: porcine brain tubulin (vinblastine binding site) (Sus scrofa, UniProt P02550+P02554); assay: Competitive mass spectrometry binding assay, vinblastine site; conditions: vinblastine 1.2 μM, no GTP; competitor 0.1–100 μM
LNCAP = assay: In vitro cytotoxicity, LNCAP; assay type: cell-based; conditions: Homo sapiens, 96 h, read-out: IC50 (GI50) LNCAP
In short: as §1

normal cell line = assay: PARP cleavage, normal cell line; assay type: cell-based; conditions: data not shown
various tumor cell lines = assay: Cytotoxicity across a wide spectrum of cancer cell lines; assay type: cell-based; conditions: Homo sapiens, read-out: IC50 values across tumor cell lines of Table 3
In short: as §1

DU145 cells [6] = assay: Fluorescent tubulin staining, mitotic spindle; assay type: cell-based, human; conditions: 24 h exposure; 25 nM in Figure 2
HepG2 cells = assay: Cytotoxicity to HepG2; assay type: cell-based; conditions: 4 h exposure, Alamar Blue
DAUDI = assay: In vitro cytotoxicity, DAUDI; assay type: cell-based; conditions: Homo sapiens, 96 h, read-out: IC50 (GI50) DAUDI
In short: as §1

PC3 = assay: In vitro cytotoxicity, PC3; assay type: cell-based; conditions: Homo sapiens, PC-3, 96 h, read-out: IC50 (GI50) PC3
In short: as §1

BT20 = assay: In vitro cytotoxicity, BT20; assay type: cell-based; conditions: Homo sapiens, BT-20, 96 h, read-out: IC50 (GI50) BT20
In short: as §1

SKOV3 = assay: In vitro cytotoxicity, SKOV3; assay type: cell-based; conditions: Homo sapiens, SK-OV-3, 96 h, read-out: IC50 (GI50) SKOV3
In short: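 Tumour cells grown in DMEM or RPMI with 10% fetal bovine serum and 1 unit/mL penicillin-streptomycin, plated in twelve-well dishes, then dosed 24 h later with test compound at various concentrations. After 96 h, viable cells counted in duplicate wells by trypan blue exclusion.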

DU145 cells [7] = assay: PARP cleavage western blot, tumor cells; assay type: cell-based, human; conditions: tumor cell line
In short: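 DU145 cells in 100 mm plates were treated 24 h after plating with DMSO or increasing concentrations of test compound, then collected at set time points. Frozen pellets were lysed in 0.1% Triton X-100 buffer with protease inhibitors. Equal protein was run on 10% SDS-PAGE and moved to nitrocellulose. The blot was probed with anti-PARP antibody and IRDye 800 secondary, then scanned on Odyssey for PARP cleavage.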

MIA-PaCa-2 cells = assay: Soft agar assay; assay type: cell-based, human; conditions: three weeks of growth
MIAPaCa2 = assay: In vitro cytotoxicity, MIAPaCa2; assay type: cell-based; conditions: Homo sapiens, MIA PaCa-2, 96 h, read-out: IC50 (GI50) MIAPaCa2
In short: as §1

H187 = assay: In vitro cytotoxicity, H187; assay type: cell-based; conditions: Homo sapiens, NCI-H187, 96 h, read-out: IC50 (GI50) H187
In short: as §1

HCT116 = assay: In vitro cytotoxicity, HCT116; assay type: cell-based; conditions: Homo sapiens, HCT-116, 96 h, read-out: IC50 (GI50) HCT116
In short: as §1

RF-48 = assay: In vitro cytotoxicity, RF-48; assay type: cell-based; conditions: Homo sapiens, RF48, 96 h, read-out: IC50 (GI50) RF-48
In short: as §1

Structure (SMILES): COc1cc(OC)c(/C=C/S(=O)(=O)Nc2ccc(OC)c(NCC(=O)O)c2)c(OC)c1 [25a, (E)-2-(2-Methoxy-5-(2-(2′,4′,6′-trimethoxyphenyl)vinylsulfonamido)phenylamino)acetic acid]
tubulin polymerization [1]: completely inhibit tubulin polymerization

Structure (SMILES): O=c1cc[nH]c(=S)[nH]1 [2-thiouracil, 2-Thiouracil, reference compound]
LD50 to Caco-2 cells (Caco-2 cells; human, Caco-2, 1 h): > 1000 µM

Structure (SMILES): CC(=O)O[C@@]12CO[C@@H]1C[C@H](O)[C@@]1(C)C(=O)[C@H](O)C3=C(C)[C@@H](OC(=O)[C@H](O)[C@@H](NC(=O)OC(C)(C)C)c4ccccc4)C[C@@](O)([C@@H](OC(=O)c4ccccc4)[C@H]21)C3(C)C.O.O.O [docetaxel, reference compound]
competition with paclitaxel binding to tubulin [2]: effectively competed

Structure (SMILES): CC(=O)O[C@H]1C(=O)[C@@]2(C)[C@H]([C@H](OC(=O)c3ccccc3)[C@]3(O)C[C@H](OC(=O)[C@H](O)[C@@H](NC(=O)c4ccccc4)c4ccccc4)C(C)=C1C3(C)C)[C@]1(OC(C)=O)CO[C@@H]1C[C@@H]2O [Paclitaxel, reference compound]
polymerized versus soluble tubulin in cells (tubulin in DU145 cells): induced a shift from soluble to polymerized tubulin
tubulin polymerization [1]: strong increase in turbidity

Structure (SMILES): COc1ccc(NS(=O)(=O)/C=C/c2c(OC)cc(OC)cc2OC)cc1 [6i, (E)-N-(4-Methoxyphenyl)-2-(2′,4′,6′-trimethoxyphenyl)ethenesulfonamide]
pIC50 (RF-1): 7.30
pIC50 (N417): 7.30
pIC50 (SK BR-3): 7.30
pIC50 (MCF-7): 7.30
pIC50 (SK-MEL-28): 7.30
pIC50 (MES-SA): 7.30
pIC50 (NAMALWA): 7.00
pIC50 (H80): 7.00

Structure (SMILES): COc1cc(OC)c(/C=C/S(=O)(=O)Nc2ccc(OC)c(N)c2)c(OC)c1 [6t, (E)-N-(3-Amino-4-methoxyphenyl)-2-(2′,4′,6′-trimethoxyphenyl)ethenesulfonamide]
resistance factors (MES-SA / DX5): < 2
pIC50 (DU145): 8.10
cell cycle distribution (DU145 cells [3]; 0.005 μM): accumulated in the G2/M phase
cell cycle distribution (DU145 cells [3]; 0.02 μM): a majority of cells showed G2/M arrest
tumor growth in xenograft ([4]; 20 mg/kg IP every other day, 6 injections, female nude mice): readily inhibited tumor growth
body weight ([4]; 20 mg/kg IP, xenograft study): no body weight loss of more than 10%; also recorded: no reduction in body weight
pIC50 (T47D): 8.10
pIC50 (MOLT-4): 8.10
pIC50 (HCT15): 8.10
competition with vinblastine binding to tubulin [5]: did not compete
pIC50 (LNCAP): 8.10
pIC50 (SK-MEL-28): 8.10
polymerized versus soluble tubulin in cells (tubulin in DU145 cells): concentration-dependent depolymerization of tubulin; also recorded: completely inhibits the polymerization of tubulin
tubulin depolymerization in paclitaxel pre-treated cells (tubulin in DU145 cells; paclitaxel 24 h, then compound 4 h): effective at depolymerizing paclitaxel induced polymerized tubulin
tubulin polymerization [1]: completely inhibit tubulin polymerization
PARP cleavage in normal cell line (normal cell line): no PARP cleavage
pIC50 (various tumor cell lines): 8.00 to 8.52
effect on microtubule cytoskeleton / mitotic spindle (DU145 cells [6]): complete depolymerization of the microtubule cytoskeleton
competition with paclitaxel binding to tubulin [2]: did not compete
LD50 to HepG2 cells (HepG2 cells): >1000 µM
pIC50 (NAMALWA): 8.10
pIC50 (DAUDI): 8.10
pIC50 (PC3): 8.10
pIC50 (BT20): 8.10
pIC50 (SKOV3): 8.10
LD50 to Caco-2 cells (Caco-2 cells; one hour incubation, Alamar Blue): >1000 µM
PARP cleavage (DU145 cells [7]): Full length PARP gets cleaved
anchorage-independent growth in soft agar (MIA-PaCa-2 cells): inhibition of anchorage-independent growth of tumor cells in a dose dependent manner

competition with vinblastine binding to tubulin [5]: effectively competed
Structure (SMILES): CC[C@]1(O)C[C@H]2CN(CCc3c([nH]c4ccccc34)[C@@](C(=O)OC)(c3cc4c(cc3OC)N(C=O)[C@H]3[C@@](O)(C(=O)OC)[C@H](OC(C)=O)[C@]5(CC)C=CCN6CC[C@]43[C@@H]65)C2)C1 [vincristine, reference compound]

Structure (SMILES): COC(=O)Nc1nc2cc(C(=O)c3cccs3)ccc2[nH]1 [nocodazole, Nocodazole, reference compound]
tubulin polymerization [1]: completely inhibit tubulin polymerization

Structure (SMILES): COc1cc(OC)c(/C=C/S(=O)(=O)Nc2ccc(OC)c(NC(C)(C)C(=O)O)c2)c(OC)c1 [25c, (E)-2-(2-Methoxy-5-(2-(2′,4′,6′-trimethoxyphenyl)vinylsulfonamido)phenylamino)-2-methylpropanoic acid]
resistance factors (MES-SA / DX5): < 2
pIC50 (N417): 7.52
pIC50 (MOLT-4): 7.52
tubulin polymerization [1]: completely inhibit tubulin polymerization
pIC50 (DAUDI): 7.52

Structure (SMILES): COc1cc(OC)c(/C=C/S(=O)(=O)Nc2ccc(OC)c(O)c2)c(OC)c1 [6p, (E)-N-(3-Hydroxy-4-methoxyphenyl)-2-(2′,4′,6′-trimethoxyphenyl)ethenesulfonamide]
pIC50 (RF-1): 8.00
pIC50 (MIAPaCa2): 8.00
pIC50 (N417): 8.00
pIC50 (H187): 8.00
pIC50 (HCT116): 8.00
pIC50 (RF-48): 8.00
